Results as given in ChEMBL document CHEMBL4359929, “Piperidine and piperazine inhibitors of fatty acid amide hydrolase targeting excitotoxic pathology” (Bioorg Med Chem, 2019).
Active and inactive are the calls of the source. No cut-off for these calls is given here.

Key:
[1] = target: T1, Monoacylglycerol lipase ABHD6 (Rattus norvegicus) (UniProt Q5XI64); experiment: Inhibition of ABHD6 in rat brain membrane at 1 to 10 uM incubated for 30 mins followed by incubation with FP-Rh probe for 45 mins by ABPP assay; type: cell membranes
T1 sequence (whole entry): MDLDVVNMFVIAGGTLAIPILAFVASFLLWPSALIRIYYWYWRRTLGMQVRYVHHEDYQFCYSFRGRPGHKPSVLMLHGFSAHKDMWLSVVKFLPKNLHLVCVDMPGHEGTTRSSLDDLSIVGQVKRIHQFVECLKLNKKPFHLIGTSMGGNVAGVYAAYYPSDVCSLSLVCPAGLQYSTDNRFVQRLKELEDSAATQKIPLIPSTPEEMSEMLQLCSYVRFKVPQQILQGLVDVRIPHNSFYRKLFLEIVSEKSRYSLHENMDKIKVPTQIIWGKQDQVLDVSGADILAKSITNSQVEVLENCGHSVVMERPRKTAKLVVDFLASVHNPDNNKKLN
Procedure, shortened: (§1)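 Gel-based competitive ABPP on rat brain membrane homogenates (10 mg/mL protein). Compound at 1 and 10 μM or DMSO for 30 min at room temperature, then 10 μM rhodamine-tagged fluorophosphonate probe for 45 min at room temperature. FAAH was run with a reference FAAH inhibitor at 10 μM as positive control. Serine hydrolase labelling read by in-gel fluorescence.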

[2] = target: Cannabinoid receptor 1 (Rattus norvegicus) (UniProt P20272); experiment: Displacement of [3H]CP55940 from CB1 receptor in rat brain by competition-equilibrium binding analysis; type: tissue-based
Procedure, shortened: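 Rat brain membranes as CB1 source; competition-equilibrium binding against [3H]CP-55,940.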

[3] = Stability in mouse liver microsomes assessed as half life; type: ADME, Microsome
Procedure, shortened: (§2)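 Stability assessed as half-life in human, rat and mouse plasma and gastric fluid, and in human, rat and mouse liver microsomal preparations.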

[4] = target: T2, Monoglyceride lipase (Rattus norvegicus) (UniProt Q8R431); experiment: Inhibition of MGL in rat brain membrane at 1 to 10 uM incubated for 30 mins followed by incubation with FP-Rh probe for 45 mins by ABPP assay; type: cell membranes; procedure, shortened: as §1
T2 sequence (whole entry): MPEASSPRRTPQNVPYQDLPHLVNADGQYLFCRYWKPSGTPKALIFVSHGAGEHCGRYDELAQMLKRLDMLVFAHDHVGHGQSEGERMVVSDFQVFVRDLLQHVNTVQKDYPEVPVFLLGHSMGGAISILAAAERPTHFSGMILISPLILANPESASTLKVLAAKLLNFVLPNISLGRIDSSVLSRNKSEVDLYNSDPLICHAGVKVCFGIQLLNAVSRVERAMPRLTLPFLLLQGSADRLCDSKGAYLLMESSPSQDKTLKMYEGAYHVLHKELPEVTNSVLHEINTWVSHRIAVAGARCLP

Hippocampus [5] = experiment: (§3) Neuroprotective activity against Sprague-Dawley rat hippocampus assessed as decrease in KA-induced excitotoxicity by measuring increase in syn IIb level at 3 to 30 uM preincubated for 1 hr followed by KA stimulation for 2 hrs in continued presence of compound followed by KA wash out and then further incubation with compound for 24 hrs by immunoblot analysis; type: functional, tissue-based
Procedure, shortened: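 Sprague-Dawley rat hippocampal slices (400 μm, postnatal day 12) cultured 18–20 days at 37 °C, 5% CO2. Pretreated 60 min with 3–30 μM compound or 0.1% DMSO, then 60 μM kainic acid for 2 h with compound. Three washouts, then 24 h recovery with 30 μM compound. Harvested in groups of 7–9; GluR1, synaptophysin and synapsin IIb by immunoblot with optical density. Unpaired t-tests.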

[6] = Stability in mouse gastric fluid assessed as half life; type: ADME, tissue-based, Gastric juice; procedure, shortened: as §2
[7] = Selectivity ratio of IC50 for human full length ABHD6 expressed in Escherichia coli cells to IC50 for rat recombinant His/GST-tagged FAAH expressed in Escherichia coli cells by fluorescence based assay
[8] = Selectivity ratio of IC50 for human recombinant His-tagged MGL expressed in Escherichia coli BL21 DE3 cells to IC50 for rat recombinant His/GST-tagged FAAH expressed in Escherichia coli cells by fluorescence based assay
[9] = target: Cannabinoid receptor 2 (Mus musculus) (UniProt P47936); experiment: Displacement of [3H]CP55940 from mouse CB2 receptor expressed in HEK293 cells by competition-equilibrium binding analysis; type: cell-based
Procedure, shortened: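 HEK293 cell membranes expressing mouse or human CB2; competition-equilibrium binding against [3H]CP-55,940.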

Hippocampus [10] = experiment: as §3, with “GluR1” for “syn IIb”, “level in dense neuropil” for “level”, “immunostaining” for “immunoblot”; type: functional, tissue-based
Procedure, shortened: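 Same hippocampal slice kainic acid protocol (60 μM, 2 h, after 1 h pretreatment; 24 h recovery with compound). Fixed hippocampal tissue from each treatment group immunostained with anti-GluR1 (1:200).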

Rattus norvegicus = species on record: Rattus norvegicus; experiment: Neuroprotective activity against Sprague-Dawley rat assessed as decrease in KA-induced seizure severity; type: functional, organism-based
Hippocampus [11] = experiment: as §3, with “protein” for “IIb”, “level in dense neuropil” for “level”, “immunostaining” for “immunoblot”; type: functional, tissue-based

Chain of Cannabinoid receptor 2 (Mus musculus) (P47936 whole entry): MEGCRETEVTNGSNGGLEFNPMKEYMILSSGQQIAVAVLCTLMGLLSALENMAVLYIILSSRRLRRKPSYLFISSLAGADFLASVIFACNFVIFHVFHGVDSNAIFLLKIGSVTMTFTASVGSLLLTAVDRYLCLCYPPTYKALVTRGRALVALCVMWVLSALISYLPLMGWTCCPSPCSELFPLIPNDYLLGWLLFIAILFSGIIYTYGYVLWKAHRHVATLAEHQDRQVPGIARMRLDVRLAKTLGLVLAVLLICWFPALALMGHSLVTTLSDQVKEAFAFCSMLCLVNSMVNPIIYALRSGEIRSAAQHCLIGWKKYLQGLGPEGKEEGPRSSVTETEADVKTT
Chain of Cannabinoid receptor 1 (Rattus norvegicus) (P20272 whole entry): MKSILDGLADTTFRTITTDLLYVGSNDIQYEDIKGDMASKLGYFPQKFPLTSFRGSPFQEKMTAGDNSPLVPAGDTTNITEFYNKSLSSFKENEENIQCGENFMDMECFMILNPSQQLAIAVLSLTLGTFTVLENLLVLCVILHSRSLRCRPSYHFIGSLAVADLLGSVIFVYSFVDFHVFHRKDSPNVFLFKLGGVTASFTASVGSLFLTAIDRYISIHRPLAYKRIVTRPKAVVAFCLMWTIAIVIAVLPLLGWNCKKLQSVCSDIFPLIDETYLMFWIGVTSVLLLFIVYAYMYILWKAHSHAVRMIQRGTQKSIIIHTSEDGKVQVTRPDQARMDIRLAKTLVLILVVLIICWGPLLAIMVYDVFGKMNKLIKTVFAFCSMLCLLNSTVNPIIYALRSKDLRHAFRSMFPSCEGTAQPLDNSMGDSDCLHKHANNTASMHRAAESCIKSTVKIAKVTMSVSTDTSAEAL

For `C[C@@H]1CN(c2ccc(F)cc2)CCN1C(=O)Oc1cccc(N2CCS(=O)(=O)CC2)c1`, the inhibition [1] was “inactive”, the Activity [2] was “inactive” and the half-life [3] was 15 to 25 min. For the same compound, the inhibition [4] was “inactive”, the inhibition (Hippocampus [5]) was “Active” and the half-life [6] was over 60 min. The Ratio IC50 [7] was over 1000, the Ratio IC50 [8] was over 1000 and the Activity [9] was “inactive”.

For `O=C(Oc1cccc(N2CCS(=O)(=O)CC2)c1)N1CCC(c2ccc(N3CCC3)cc2)CC1`, the inhibition [1] was “inactive”, the Activity [2] was “inactive” and the half-life [3] was 15 to 25 min. For the same compound, the inhibition [4] was “inactive”, the inhibition (Hippocampus [10]) was “Active” and the inhibition (Hippocampus [5]) was “Active”. For the same compound, the Activity (Rattus norvegicus) was “Active”, the half-life [6] was over 60 min and the Ratio IC50 [7] was over 1000. The Ratio IC50 [8] was over 1000, the Activity [9] was “inactive” and the inhibition (Hippocampus [11]) was “Active”.
